SMILES strings stand for the structures.

This note sets out measurements from ChEMBL document CHEMBL1122284, “Aromatic retinoic acid analogues. 2. Synthesis and pharmacological activity” (1983).

Test [1] concerns Cricetinae gen. sp. Briefly: Total cultures(15) versus active (7) at 10e-10 M conc. in hamster tracheal organ culture assay (TOC). It counts as functional, Trachea. The essentials: (§1)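 Tracheas from Syrian golden hamsters kept on a vitamin A deficient diet from birth to 30–32 days old. Cultured serum-free (CMRL 1066 with insulin, hydrocortisone, glutamine, antibiotics), one explant per dish, 50% O2/45% N2/5% CO2, 36 °C, rocked. 3 days without retinoid, then 7 days with retinoid, medium renewed three times. Histology on day 10. Active means keratin/keratohyaline granules absent. Usually duplicate, 6–7 tracheas per concentration.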

Test [2] concerns Cricetinae gen. sp. As to the kind of experiment: Total cultures(15) versus active (15) at 10e-8 M conc. in hamster tracheal organ culture assay (TOC). It counts as functional, Trachea. The essentials: as §1
Test [3] has as its system Cricetinae gen. sp. As to the kind of experiment: Relative potency with respect to retinoic acid in hamster tracheal organ culture assay (TOC). It counts as functional, Cricetulus griseus, Trachea.
Test [4] has as its system Cricetinae gen. sp. Briefly: Total cultures(15) versus active (14) at 10e-9 M conc. in hamster tracheal organ culture assay (TOC). It counts as functional, Trachea. The essentials:
as §1

For test [5], the system named is Cricetinae gen. sp. Briefly: ED50 of retinoid required to effect reversal of keratinization. It counts as functional. The essentials:
as §1

Test [6] has as its target T1, Ornithine decarboxylase (Mus musculus) (UniProt P00860).
T1 sequence (whole entry): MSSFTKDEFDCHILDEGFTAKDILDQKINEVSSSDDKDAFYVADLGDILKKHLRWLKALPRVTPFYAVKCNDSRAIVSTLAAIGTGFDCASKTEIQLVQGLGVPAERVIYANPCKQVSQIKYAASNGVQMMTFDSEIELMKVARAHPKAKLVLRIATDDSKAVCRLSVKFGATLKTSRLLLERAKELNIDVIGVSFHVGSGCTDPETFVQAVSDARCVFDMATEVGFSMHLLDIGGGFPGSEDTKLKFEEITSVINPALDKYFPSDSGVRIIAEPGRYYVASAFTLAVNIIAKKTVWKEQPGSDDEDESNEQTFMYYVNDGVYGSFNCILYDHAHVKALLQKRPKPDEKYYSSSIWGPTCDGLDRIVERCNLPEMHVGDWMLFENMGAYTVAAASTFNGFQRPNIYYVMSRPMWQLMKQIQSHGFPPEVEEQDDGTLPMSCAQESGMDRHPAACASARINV
As to the kind of experiment: Percent inhibition of the induction of ornithine decarboxylase at 1.7 nmol in mouse dorsal epidermis (ODC assay). In kind it is functional.

Test [7] addresses T1, Ornithine decarboxylase (Mus musculus). As to the kind of experiment: Percent inhibition of the induction of ornithine decarboxylase at 17 nmol dose in mouse dorsal epidermis (ODC assay). It counts as functional.
In test [8] the test system is Cricetinae gen. sp. Briefly: Total cultures(13) versus active (11) at 10e-8 M conc. in hamster tracheal organ culture assay (TOC). In kind it is functional, Trachea. The method in brief: as §1
Test [9] concerns Cricetinae gen. sp. Briefly: Total cultures(14) versus active (6) at 10e-9 M conc. in hamster tracheal organ culture assay (TOC). In kind it is functional, Trachea. The method in brief: as §1
Test [10] has as its system Cricetinae gen. sp. Briefly: Total cultures(14) versus active (5) at 10e-10 M conc. in hamster tracheal organ culture assay (TOC). In kind it is functional, Trachea. The essentials:
as §1

In test [11] the test system is Cricetinae gen. sp. As to the kind of experiment: Total cultures(14) versus active (6) at 10e-10 M conc. in hamster tracheal organ culture assay (TOC). It counts as functional, Trachea. The method in brief: as §1
Test [12] relates to Cricetinae gen. sp. As to the kind of experiment: Total cultures(13) versus active (13) at 10e-8 M conc. in hamster tracheal organ culture assay (TOC). It counts as functional, Trachea. The method in brief:
as §1

In test [13] the test system is Cricetinae gen. sp. Briefly: Total cultures(14) versus active (10) at 10e-9 M conc. in hamster tracheal organ culture assay (TOC). It counts as functional, Trachea. The essentials:
as §1

The subject of test [14] is Cricetinae gen. sp. As to the kind of experiment: Total cultures(0) versus active(12)at 10e-10 M conc. in hamster tracheal organ culture assay (TOC). It counts as functional, Trachea. The method in brief:
as §1

For test [15], the system named is Cricetinae gen. sp. Briefly: Total cultures(1) versus active (13)at 10e-9 M conc. in hamster tracheal organ culture assay (TOC). It counts as functional, Trachea. The method in brief: as §1
Test [16] has as its target T1, Ornithine decarboxylase (Mus musculus). As to the kind of experiment: Percent inhibition of the induction of ornithine decarboxylase in mouse dorsal epidermis (ODC assay). In kind it is functional.
The test system of test [17] is Cricetinae gen. sp. Briefly: Total cultures(2) versus active(12) at 10e-8 M conc. in hamster tracheal organ culture assay (TOC). It counts as functional, Trachea. The method in brief:
as §1

Test [18] has as its system Cricetinae gen. sp. As to the kind of experiment: Total cultures(6) versus active (2) at 10e-11 M conc. in hamster tracheal organ culture assay (TOC). In kind it is functional, Trachea. The method in brief: as §1
The subject of test [19] is Cricetinae gen. sp. Briefly: Total cultures(12) versus active (10) at 10e-9 M conc. in hamster tracheal organ culture assay (TOC). It counts as functional, Trachea. The essentials:
as §1

Test [20] concerns Cricetinae gen. sp. Briefly: Total cultures(7) versus active (7) at 10e-8 M conc. in hamster tracheal organ culture assay (TOC). In kind it is functional, Trachea. The essentials:
as §1

For test [21], the system named is Cricetinae gen. sp. As to the kind of experiment: Total cultures(13) versus active (8) at 10e-10 M conc. in hamster tracheal organ culture assay (TOC). In kind it is functional, Trachea. The essentials: as §1
In test [22] the test system is Cricetinae gen. sp. Briefly: Total cultures(11) versus active(12)at 10e-8 M conc. in hamster tracheal organ culture assay (TOC). It counts as functional, Trachea. The essentials:
as §1

Test [23] relates to Cricetinae gen. sp. Briefly: Total cultures(6) versus active(13) at 10e-10 M conc. in hamster tracheal organ culture assay (TOC). It counts as functional, Trachea. The essentials:
as §1

The test system of test [24] is Cricetinae gen. sp. As to the kind of experiment: Total cultures(10) versus active (12)at 10e-9 M conc. in hamster tracheal organ culture assay (TOC). In kind it is functional, Trachea. The method in brief:
as §1

The test system of test [25] is Cricetinae gen. sp. Briefly: Total cultures(6) versus active(6) at 10e-8 M conc. in hamster tracheal organ culture assay (TOC). It counts as functional, Trachea. The essentials: as §1
Test [26] concerns Cricetinae gen. sp. As to the kind of experiment: Total cultures(13) versus active(13) at 10e-9 M conc. in hamster tracheal organ culture assay (TOC). In kind it is functional, Trachea. The method in brief:
as §1

Test [27] relates to Cricetinae gen. sp. As to the kind of experiment: Total cultures(0) versus active(7) at 10e-11 M conc. in hamster tracheal organ culture assay (TOC). It counts as functional, Trachea. The essentials:
as §1

Test [28] concerns Cricetinae gen. sp. Briefly: Total cultures(4) versus active(13) at 10e-10 M conc. in hamster tracheal organ culture assay (TOC). It counts as functional, Trachea. The method in brief: as §1

Regarding `CC1=C(/C=C/C(C)=C/c2ccc(C(=O)O)s2)C(C)(C)CCC1`, the Active/total cultures in the test with Cricetinae gen. sp. [1] came out at 47%; in the test with Cricetinae gen. sp. [2] it was 100%; in the test on Cricetinae gen. sp. [4] it was 93%. In addition, the Relative activity with Cricetinae gen. sp. [3] is given as 2. Also, the ED50 in the test with Cricetinae gen. sp. [5] was determined as 0.02 nM. In addition, the inhibition of control was 42% in [6] and 67% in test [7].
`CCOC(=O)c1ccc(/C=C(C)\C=C\C2=C(C)CCCC2(C)C)s1`: the Active/total cultures with Cricetinae gen. sp. [8] is given as 85%; in the test on Cricetinae gen. sp. [9], 43%; in the test on Cricetinae gen. sp. [10], 36%. Besides, the Relative activity in the test on Cricetinae gen. sp. [3] is given as 0.3. Also, the ED50 with Cricetinae gen. sp. [5] turned out to be 0.02 nM. For the same compound, the inhibition of control came out at 35% in test [6] and 76% in test [7].
The compound `CCOC(=O)c1ccc(/C=C(C)/C=C/C2=C(C)CCCC2(C)C)s1` had a Relative activity with Cricetinae gen. sp. [3] of 3. In addition, the Active/total cultures with Cricetinae gen. sp. [11] worked out at 43%; in the test with Cricetinae gen. sp. [12], 100%; with Cricetinae gen. sp. [13], 71%. Moreover, in the test on Cricetinae gen. sp. [5], the ED50 turned out to be 0.02 nM. The results for the inhibition of control in test [6] and in [7] were 67% and 77%, respectively.
As for `CCOC(=O)c1ccc(/C(F)=C(C)\C=C\C2=C(C)CCCC2(C)C)cc1`, the Active/total cultures in the test on Cricetinae gen. sp. [14] is listed as 0%; in the test with Cricetinae gen. sp. [15] it was 8%; in the test on Cricetinae gen. sp. [17], 17%. This compound gave a Relative activity in the test with Cricetinae gen. sp. [3] of less than 0.1. Besides, the inhibition of control in test [16] is 5%; in test [7], 16%. In addition, the ED50 in the test on Cricetinae gen. sp. [5] came to 0.02 nM.
Consider `CCOC(=O)c1ccc(/C=C(C)/C=C/C2=C(C)CCCC2(C)C)c(OC)c1`, for which the Active/total cultures in the test with Cricetinae gen. sp. [18] turned out to be 33%; in the test with Cricetinae gen. sp. [19], 83%; in the test on Cricetinae gen. sp. [20], 100%; in the test with Cricetinae gen. sp. [21], 62%. In the test on Cricetinae gen. sp. [3], this compound yielded a Relative activity of 5. The ED50 in the test with Cricetinae gen. sp. [5] turned out to be 0.006 nM. Further, the inhibition of control in test [6] turned out to be 21%; in test [7] it was 39%.
As for `CCOC(=O)c1ccc(/C(F)=C(C)/C=C/C2=C(C)CCCC2(C)C)cc1`, the Active/total cultures is given as 92% in the test on Cricetinae gen. sp. [22], 46% with Cricetinae gen. sp. [23] and 83% in the test with Cricetinae gen. sp. [24]. The compound further came in with a Relative activity in the test with Cricetinae gen. sp. [3] of 2. The ED50 in the test on Cricetinae gen. sp. [5] was found to be 0.02 nM. For the same compound, the inhibition of control in test [6] stood at 56%; in test [7] it was 82%.
As to `CCOC(=O)c1ccc(/C=C(C)/C=C/C2=C(C)CCCC2(C)C)cc1`, the Active/total cultures in the test on Cricetinae gen. sp. [25] was found to be 100%; with Cricetinae gen. sp. [26], 100%; with Cricetinae gen. sp. [27], 0%; with Cricetinae gen. sp. [28] it was 31%. For the same compound, the Relative activity in the test on Cricetinae gen. sp. [3] stood at 1. In the test on Cricetinae gen. sp. [5], the ED50 was 0.006 nM. For the same compound, in test [7], the inhibition of control worked out at 80%.
